Bioassay records as filed in PubChem BioAssay.
Yeast life ext – compounds extending yeast replicative lifespan, primary screen, S. cerevisiae, OD615 | S. cerevisiae growth with nicotinamide; deaD strain in restrictive glucose medium | inhibition of the nicotinamide effect, % at 10 µM | 130,000 compounds, 0.68% hits | AID 775, 2007;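 active = inhibition above a set limit, placed 3 SD over the median of all compounds, cut at about 26% in these data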
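Assay system: DeaD-strain S. cerevisiae. Medium: CSMM-D glucose medium, restrictive. Reagent: nicotinamide, 1.5 mM, co-present with compound. Compound: 10 µM single point, 0.25% DMSO. Schedule: culture preincubation 4 h, compound exposure 48 h, both 30 °C. Detection: absorbance at 615 nm.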
Yeast growth inh – growth inhibitors of yeast BB579 in restrictive medium, primary screen, yeast lifespan-shortening project, S. cerevisiae | OD615, 48 h | inhibition, % at 10 µM | 140,000 compounds, 0.51% hits | AID 804, 2007;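 active = inhibition above a set limit, 3 SD over the mean compound inhibition, cut at about 44% in these data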
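System: DeaD yeast strain BB579; buffer or medium: CSMM-D dextrose restrictive medium; technique: OD at 615 nm; schedule: 4 h cell preincubation, 48 h compound exposure, 30 °C humidified; doses: single 10 µM dose; controls: amphotericin B 10 µg/mL, positive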
RAM inhibit – inhibitors of the yeast RAM network, primary screen, dse1pr::URA3 reporter, 5-FOA selection; S. cerevisiae dse1pr::URA3 reporter, 5-FOA growth OD615, 2 d; analog-sensitive cbk1-as2 kinase mutant strain; inhibition, % at 50 µM; 190,000 compounds, 1.8% hits;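 active = inhibition above a set limit, 3 SD over mean compound inhibition, cut at about 8.4% in these data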;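 also: inhibition rescues growth on 5-FOA so higher OD means more RAM inhibition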
INS promoter inh – inhibitors of insulin promoter-driven GFP, primary screen, imaging, TRM-6 cells, eGFP reporter, cell count; reporter expression induced with tamoxifen; inhibition, % at 2 µM; 130,000 compounds, 0.9% hits; AID 1273, 2008;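 active = inhibition above the mean plus 3 SD, with well images judged a real hit on visual review, cut at about 60% in these data, passing the limit was not always enough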
Insulin prom up – insulin promoter activators in MIN6 cells, imaging, high-content screening, mouse beta cells | MIN6 insulin promoter-GFP reporter; hits give high values | z-score at 5 µM | 190,000 compounds, 0.3% hits | AID 1625, 2009;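 active = z-score above 3 at 5 µM with at least 500 cells counted in the well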
RAM 5-FOA – 5-FOA growth of efflux-deficient control yeast, dose response, counter-screen for RAM network inhibitor project, S. cerevisiae, OD615. shares compounds with RAM inhibit. S. cerevisiae efflux-deficient reporter strain, 5-FOA growth OD615, 2 days. max inhibition, %. 1,200 tested, under 10 active. AID 1305, 2008; call rule not given here
A number is an active result; . = inactive; ? = inconclusive; / = no result given. Compounds with a hit are over-represented: about 3.1% of the library has one in this group of screens.

SMILES | Yeast life ext | Yeast growth inh | RAM inhibit | INS promoter inh | Insulin prom up | RAM 5-FOA
CCN(CC)S(=O)(=O)c1cccc(NC(=O)CCSc2ccc(Cl)cc2)c1 | . | . | 14.3 | . | . | .
Cc1ccc(-c2nn(-c3ccccc3)cc2C=O)o1 | / | / | . | / | . | /
C=C(C)COc1ccc(-c2[nH]ncc2Oc2ccccc2OCC)c(O)c1 | . | . | 16 | . | . | .
Cc1nnc2c(Oc3ccccc3)nc3ccccc3n12 | . | . | . | . | . | /
COC(=O)c1ccc(CSc2nnc(NC(=O)C3CC(=O)N(c4ccc5c(c4)OCCO5)C3)s2)cc1 (configuration not stated) | . | . | . | / | . | /
COc1cccc(N/C(SCc2ccccc2F)=C(/C#N)C(=O)NCc2cccs2)c1 | . | . | 16 | . | . | .
FC(F)Sc1ccc(NC(=S)NCc2ccccc2)cc1 | / | / | . | / | . | /
CCCCN(C(=O)c1cccc2c(=O)c(C)c(-c3ccccc3)oc12)c1ccccc1 | 29.3 | . | 16.2 | . | / | .
N=C(SC1CC(=O)N(c2ccc(F)cc2)C1=O)N1N=C(c2ccccc2)CC1c1ccccc1 (configuration not stated) | / | / | . | / | . | /
Clc1cccc(Cl)c1CSc1nnc(-c2sccc2-n2cccc2)o1 | . | . | 17 | / | . | .
COc1ccc(CC(=O)Nc2ccc(C(=O)O)cc2NC(=O)Cc2ccc(OC)cc2)cc1 | / | / | . | / | . | /
CCOc1ccc(N2C(=O)Nc3ccccc3C2(O)C(=O)N2CCN(c3ccccn3)CC2)cc1 (configuration not stated) | / | / | . | / | . | /
CN(C)N=C1c2cc(S(=O)(=O)N3CCOCC3)ccc2-c2ccc(S(=O)(=O)N3CCOCC3)cc21 | . | . | . | / | . | /
Cc1nn(Cc2ccccc2)c(C)c1NC(=O)CSc1nc2c(c(C(F)(F)F)n1)CCc1ccccc1-2 | . | . | . | . | . | /
O=C(COC(=O)C1(c2ccccc2F)CCCC1)Nc1ncc(C(F)(F)F)cc1Cl | . | . | 12 | . | . | .
Cc1sc2ncnc(N3CCN(CCOc4ccc(Cl)cc4)CC3)c2c1C | . | . | . | . | ? | /
C=CCNC(=O)c1ccc2c(c1)nnn2C | . | . | 13.5 | / | . | .
C=C(CC1([C@@H](NP(=O)(c2ccccc2)c2ccccc2)[C@H]2C[C@@H]2CCCC)CC1)c1ccccc1 | . | . | 21.2 | . | . | .
CSc1nnc(-c2ccccc2)o1 | . | . | . | . | . | /
O=C(OC(c1ccc(NS(=O)(=O)c2ccccc2)cc1)(C(F)(F)F)C(F)(F)F)c1ccccc1 | . | . | 13 | . | . | .
O=C(OCc1nnc(-c2ccc(Cl)cc2)o1)c1ccc(O)cc1 | / | / | . | . | / | /
COCCn1c(SCC(=O)Nc2ccccc2)nc2c(oc3ccccc32)c1=O | / | / | . | . | . | /
COc1ccc(-c2c/c(=N\c3nc(-c4ccccc4)c(C)s3)c3ccccc3o2)cc1O | . | . | 11.4 | . | . | .
COc1ccccc1N1CCN(C(=O)CCCCCn2c(=O)[nH]c3ccsc3c2=O)CC1 | / | / | . | . | . | /
COc1ccccc1N(CC(O)COc1ccc(C)cc1)S(=O)(=O)c1ccccc1 (configuration not stated) | . | . | 12 | / | . | .
SMILES | Yeast life ext | Yeast growth inh | RAM inhibit | INS promoter inh | Insulin prom up | RAM 5-FOA
Cc1ccc(-n2ncc3c(=O)[nH]c(SCC(=O)N4CCCc5ccccc54)nc32)cc1 | . | . | 11.7 | . | . | .
COc1ccc2nc(NC(=O)c3cccc(-c4cc5ccccc5oc4=O)c3)sc2c1 | . | . | . | / | . | /
COc1ccccc1N(CC(O)COc1c(C)cc(C)cc1C)S(=O)(=O)c1ccccc1 (configuration not stated) | . | . | 12 | . | . | .
Cc1ccc(NC(=O)CSc2ncccn2)c([N+](=O)[O-])c1 | / | / | . | . | . | /
C=C(C)COc1ccc(-c2[nH]ncc2-c2ccc(OC)c(OC)c2)c(O)c1 | . | . | 14 | / | . | .
COc1ccc(NC(=O)c2c(-c3ccccc3)noc2C)c(OC)c1 | . | . | . | . | . | /
CC(=O)Nc1ccc(S(=O)(=O)Nc2nc3ccccc3nc2Nc2ccc(S(N)(=O)=O)cc2)cc1 | . | . | . | / | . | /
COc1ccc(-c2[nH]ncc2Oc2ccccc2OC)c(O)c1 | . | . | . | . | . | /
CCOc1cc(/C=N/Nc2nc(Nc3ccccc3)nc(N3CCCCC3)n2)ccc1OCC(=O)O | / | / | 18.5 | . | . | .
